Converted amounts (≈) assume the structure as drawn.
Key:
[1] = Lipophilicity, log D of the compound at pH 7.4; format: physicochemical; details: buffer
[2] = Intrinsic clearance in human hepatocytes; format: ADME, cell-based, Hepatocyte
In short: (§1)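 Intrinsic clearance measured in human liver microsomes and in human hepatocytes and reported as scaled values. Arithmetic mean of at least two experiments.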

[3] = Intrinsic clearance in human liver microsomes; format: ADME, Microsome; details: read-out: CLH; in short: as §1
[4] = Plasma protein binding in human assessed as unbound fraction; format: ADME, cell-free
[5] = Kinetic solubility of compound in DMSO at pH 6.8 incubated for 24 hrs; format: physicochemical; details: read-out: Kinetic_solubility
In short: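 Kinetic solubility assay at pH 6.8. Arithmetic mean of at least two experiments.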

[6] = Plasma protein binding in rat assessed as unbound fraction; format: ADME, cell-free
Mus musculus [7] = experiment: Anti-inflammatory activity in po dosed C57BL/6 mouse assessed reduction in LPS-induced KC-GRO level in brain preincubated with compound for 60 mins followed by LPS-induction and measured after 90 mins by ELISA analysis; format: functional, organism-based; details: dose 10-100 mg/kg, time 150.0 min
In short: (§2)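 Mice dosed orally with vehicle (0 mpk) or 10, 30 or 100 mpk, 60 min before intraperitoneal LPS. Cytokine levels and free drug concentration in plasma and brain taken 90 min after LPS. Each dose group compared by one-way ANOVA with the vehicle group given i.p. LPS.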

Mus musculus [8] = experiment: Anti-inflammatory activity in po dosed C57BL/6 mouse assessed reduction in LPS-induced IL-6 level in plasma preincubated with compound for 60 mins followed by LPS-induction and measured after 90 mins by ELISA analysis; format: functional, organism-based; details: dose 10-100 mg/kg, time 150.0 min; in short: as §2
[9] = Unbound brain-to-plasma concentration ratio in Sprague-Dawley rat brain at 1 mg/kg, iv by LC-MS/MS analysis; format: ADME, organism-based; details: read-out: K(p,uu,brain)
In short: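 Male Sprague Dawley rats dosed by infusion as a cassette. Total drug measured in brain (Cb) and plasma (Cp). Kpu,u calculated as (Cb×Fub)/(Cp×Fup), using the unbound fractions in brain and in plasma.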

Mus musculus [10] = experiment: Anti-inflammatory activity in po dosed C57BL/6 mouse assessed reduction in LPS-induced IL-6 level in brain preincubated with compound for 60 mins followed by LPS-induction and measured after 90 mins by ELISA analysis; format: functional, organism-based; details: dose 10-100 mg/kg, time 150.0 min; in short: as §2
Mus musculus [11] = experiment: Anti-inflammatory activity in po dosed C57BL/6 mouse assessed reduction in LPS-induced TNFalpha level in plasma preincubated with compound for 60 mins followed by LPS-induction and measured after 90 mins by ELISA analysis; format: functional, organism-based; details: dose 10-100 mg/kg, time 150.0 min; in short: as §2
Mus musculus [12] = experiment: Anti-inflammatory activity in po dosed C57BL/6 mouse assessed reduction in LPS-induced IL-1beta level in brain preincubated with compound for 60 mins followed by LPS-induction and measured after 90 mins by ELISA analysis; format: functional, organism-based; details: dose 10-100 mg/kg, time 150.0 min; in short: as §2
Mus musculus [13] = experiment: Anti-inflammatory activity in po dosed C57BL/6 mouse assessed reduction in LPS-induced MCP-1 level in plasma preincubated with compound for 60 mins followed by LPS-induction and measured after 90 mins by ELISA analysis; format: functional, organism-based; details: dose 10-100 mg/kg, time 150.0 min; in short: as §2
Mus musculus [14] = experiment: Anti-inflammatory activity in po dosed C57BL/6 mouse assessed reduction in LPS-induced MCP-1 level in brain preincubated with compound for 60 mins followed by LPS-induction and measured after 90 mins by ELISA analysis; format: functional, organism-based; details: dose 10-100 mg/kg, time 150.0 min; in short: as §2
Mus musculus [15] = experiment: Anti-inflammatory activity in po dosed C57BL/6 mouse assessed reduction in LPS-induced KC-GRO level in plasma preincubated with compound for 60 mins followed by LPS-induction and measured after 90 mins by ELISA analysis; format: functional, organism-based; details: dose 10-100 mg/kg, time 150.0 min; in short: as §2
Mus musculus [16] = experiment: Anti-inflammatory activity in po dosed C57BL/6 mouse assessed reduction in LPS-induced IL-1beta level in plasma preincubated with compound for 60 mins followed by LPS-induction and measured after 90 mins by ELISA analysis; format: functional, organism-based; details: dose 10-100 mg/kg, time 150.0 min; in short: as §2
Mus musculus [17] = experiment: Anti-inflammatory activity in po dosed C57BL/6 mouse assessed increase in LPS-induced IL-10 level in plasma preincubated with compound for 60 mins followed by LPS-induction and measured after 90 mins by ELISA analysis; details: dose 10-100 mg/kg, time 150.0 min
[18] = Clearance in Sprague-Dawley rat measured for 4 hrs by LC-MS/MS analysis; format: ADME; details: in vivo
In short: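 Male Sprague Dawley rats dosed by infusion. Clearance measured during the cassette Kpu,u procedure.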

Mus musculus [19] = experiment: Anti-inflammatory activity in po dosed C57BL/6 mouse assessed reduction in LPS-induced TNFalpha level in brain preincubated with compound for 60 mins followed by LPS-induction and measured after 90 mins by ELISA analysis; format: functional, organism-based; details: dose 10-100 mg/kg, time 150.0 min; in short: as §2

| logD [1] | CLH [2] | microsomal CLint [3] | fraction unbound [4] | solubility kinetic at 24 h [5] | fraction unbound [6] | Kp uu [9] | clearance [18] | SMILES | Activity (Mus musculus [7]) | Activity (Mus musculus [8]) | Activity (Mus musculus [10]) | Activity (Mus musculus [11]) | Activity (Mus musculus [12]) | Activity (Mus musculus [13]) | Activity (Mus musculus [14]) | Activity (Mus musculus [15]) | Activity (Mus musculus [16]) | Activity (Mus musculus [17]) | Activity (Mus musculus [19]) |
| --- | --- | --- | --- | --- | --- | --- | --- | --- | --- | --- | --- | --- | --- | --- | --- | --- | --- | --- | --- |
| 2.74 | 3.8 µL/min/mg | < 5.3 µL/min/mg | 0.0232 | 56 µg/mL (≈ 120 µM) | 0.047 |  |  | CC(C)Oc1cc2nn(C34COC(C)(C3)C4)cc2cc1C(=O)Nc1cccn([C@H]2C[C@H]2F)c1=O |  |  |  |  |  |  |  |  |  |  |  |
| 2.16 | 3.43 µL/min/mg | 7.07 µL/min/mg |  | 58 µg/mL (≈ 137 µM) |  | 1 | 11.2 mL/min/kg | CC(C)Oc1cc2nn(C34COC(C)(C3)C4)cc2cc1C(=O)Nc1cccn(C)c1=O | Dose-Dependent Effect | Dose-Dependent Effect | Dose-Dependent Effect | Dose-Dependent Effect | Dose-Dependent Effect | Dose-Dependent Effect | Dose-Dependent Effect | Dose-Dependent Effect | Dose-Dependent Effect | Dose-Dependent Effect | Dose-Dependent Effect |
| 2.61 | 3.3 µL/min/mg | < 5.3 µL/min/mg | 0.0127 | 6.6 µg/mL (≈ 14.1 µM) | 0.083 |  |  | CC(C)Oc1nc2nn(C34COC(C)(C3)C4)cc2cc1C(=O)Nc1cccn([C@@H]2C[C@@H]2F)c1=O |  |  |  |  |  |  |  |  |  |  |  |
| 2.54 | 3 µL/min/mg | < 5.3 µL/min/mg | 0.0594 | 25 µg/mL (≈ 53.5 µM) | 0.0718 | 0.7 | 43 mL/min/kg | CC(C)Oc1nc2nn(C34COC(C)(C3)C4)cc2cc1C(=O)Nc1cccn([C@H]2C[C@H]2F)c1=O |  |  |  |  |  |  |  |  |  |  |  |

Source: ChEMBL document CHEMBL5634203, “A Tiny Pocket Packs a Punch: Leveraging Pyridones for the Discovery of CNS-Penetrant Aza-indazole IRAK4 Inhibitors” (ACS Med Chem Lett, 2024)
